# Assay results: the RNAGym collection of RNA variant scans (doi:10.1002/anie.201605470)
# B1: Osa-1-4 twister ribozyme (parent)
# chain: CCGCCUAACACUGCCAAUGCCGGUCCCAAGCCCGGAUAAAAGUGGAGGGGGCGG
# Variants of: B1
# Assay: self-cleavage, relative activity (ratio to wild type); higher = more cleavage; co-transcriptional
# How it was run: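 A DNA template for a 54-nucleotide Oryza sativa twister ribozyme was synthesised with 97 % wild-type base and 1 % of each other base at the 48 positions downstream of the cleavage site. It was transcribed in vitro for 2 h at 37 °C, allowing co-transcriptional self-cleavage, then reverse-transcribed with a template-switching oligonucleotide, PCR-amplified and deep-sequenced. Cleavage status was scored from reads with or without upstream sequence. Relative activity is fraction cleaved normalised to wild type.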
row,Variant,self-cleavage
1,C21U C26U,0.88
2,G22U G47U,0.07
3,G22U G47C,0.05
4,G22U G47A,0.07
5,G22A G50U,0.94
6,G22A G50C,0.68
7,G22A G50A,1
8,G22A G54U,0.84
9,G22A G54C,0.82
10,G22A G54A,0.77
11,G22U G53C,0.05
12,G22U G53A,0.1
13,G22U G53U,0.12
14,G22C G49C,0.03
15,G22C G49U,0.03
16,G22C G49A,0.03
17,C21U G22A,0.26
18,C21U G22U,0.1
19,C21U G22C,0.17
20,G22C G53C,0.03
21,G22C G53U,0.04
22,G22C G53A,0.06
23,G22A G35A,0.34
24,G22A G35C,0.11

row,Variant,self-cleavage
1,G22A G35U,0.32
2,G22A G53U,0.14
3,G22A G53C,0.09
4,G22A G53A,0.51
5,G22U G51C,0.08
6,G22U G51U,0.38
7,G22U G51A,0.1
8,C21U G53C,0.1
9,C21U G53U,0.32
10,C21U G53A,0.64
11,G22C G47C,0.02
12,G22C G47A,0.03
13,G22C G47U,0.04
14,G22C G35C,0.03
15,G22C G35U,0.04
16,G22C G35A,0.03
17,C21U U18G,0.78
18,C21U U18A,1
19,C21U U18C,1.03
20,C21U G34C,0.96
21,C21U G34U,1.05
22,C21U G34A,1.05
23,G22U G30U,0.03
24,G22U G30C,0.04

row,Variant,self-cleavage
1,G22U G30A,0.03
2,C21U C27A,0.15
3,C21U C27U,0.14
4,C21U C27G,0.09
5,C21U,1.03
6,C21U G13A,0.11
7,C21U G13U,0.04
8,C21U G13C,0.03
9,G23A G35C,0.08
10,G23A G35U,0.13
11,G23A G35A,0.14
12,G22U U12A,0.13
13,G22U U12G,0.05
14,G22U U12C,0.1
15,G22C U37G,0.17
16,G22C U37C,0.14
17,G22C U37A,0.14
18,G22C G51A,0.04
19,G22C G51C,0.03
20,G22C G51U,0.04
21,C21U U24C,0.26
22,C21U U24G,0.09
23,C21U U24A,0.29
24,G23A G42C,0.07

row,Variant,self-cleavage
1,G23A G42A,0.08
2,G23A G42U,0.05
3,G22U G44A,0.72
4,G22U G44C,0.81
5,G22U G44U,0.47
6,G22U U18C,0.68
7,G22U U18A,0.84
8,G22U U18G,0.82
9,G22C U12G,0.03
10,G22C U12C,0.07
11,G22C U12A,0.05
12,G22A U24G,0.13
13,G22A U24A,0.36
14,G22A U24C,0.16
15,C21U G44A,0.97
16,C21U G44U,0.95
17,C21U G44C,0.99
18,C21U G23A,0.1
19,C21U G23C,0.06
20,C21U G23U,0.06
21,G22C G44U,0.07
22,G22C G44C,0.06
23,G22C G44A,0.07
24,C21U C33A,0.08

row,Variant,self-cleavage
1,C21U C33G,0.07
2,C21U C33U,0.47
3,C21U G47C,0.12
4,C21U G47A,0.19
5,C21U G47U,0.23
6,G22C G48U,0.02
7,G22C G48A,0.02
8,G22C G48C,0.02
9,C21G U43C,0.05
10,C21G U43A,0.09
11,C21G U43G,0.08
12,G22U U37G,0.92
13,G22U U37A,0.93
14,G22U U37C,0.55
15,G22U,0.93
16,G22A,1.05
17,G22C,0.19
18,G23A G30U,0.04
19,G23A G30A,0.04
20,G23A G30C,0.04
21,G22A U43G,0.1
22,G22A U43A,0.3
23,G22A U43C,0.18
24,G22U G23U,0.07

row,Variant,self-cleavage
1,G22U G23C,0.04
2,G22U G23A,0.08
3,G22C G30U,0.02
4,G22C G30C,0.02
5,G22C G30A,0.03
6,G23A G34C,0.07
7,G23A G34U,0.07
8,G23A G34A,0.11
9,G22U G54A,0.58
10,G22U G54C,0.64
11,G22U G54U,0.6
12,G22A G30U,0.05
13,G22A G30A,0.05
14,G22A G30C,0.05
15,C21U G45C,0.07
16,C21U G45U,0.11
17,C21U G45A,0.22
18,C21U G35C,0.1
19,C21U G35U,0.57
20,C21U G35A,0.98
21,G22U G45A,0.11
22,G22U G45U,0.06
23,G22U G45C,0.04
24,G22A G42A,0.17

row,Variant,self-cleavage
1,G22A G42C,0.1
2,G22A G42U,0.05
3,G22C G50C,0.05
4,G22C G50A,0.34
5,G22C G50U,0.11
6,G22A U18G,0.94
7,G22A U18C,0.98
8,G22A U18A,1.02
9,C21G U24G,0.03
10,C21G U24C,0.04
11,C21G U24A,0.06
12,G23A G44C,0.27
13,G23A G44A,0.15
14,G23A G44U,0.18
15,C21G G50U,0.1
16,C21G G50C,0.06
17,C21G G50A,0.09
18,G22U U24G,0.07
19,G22U U24C,0.06
20,G22U U24A,0.13
21,C21U C32U,0.13
22,C21U C32A,0.09
23,C21U C32G,0.11
